Measurements published in ChEMBL document CHEMBL3526146, “In vitro and in vivo metabolism and pharmacokinetics of BMS-562086, a potent and orally bioavailable corticotropin-releasing factor-1 receptor antagonist” (Drug Metab Dispos, 2012).

Experiments:
[1] = Drug metabolism in bile duct-cannulated Sprague-Dawley rat bile assessed as DPH-123554 metabolite level at 30 mg/kg, po after 12 hrs by LC-MS/MS analysis; type: ADME, organism-based; set-up: dose 30 mg/kg, route oral; settings: in vivo
In short: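 Male bile-duct-cannulated Sprague-Dawley rats (n=3), fasted overnight, received 30 mg/kg by gavage in 0.5% methylcellulose. Urine and bile were collected 0-12 h and pooled by equal percentage weight across animals, then centrifuged. Supernatants were profiled by LC/MS/MS. Bile was also treated with β-glucuronidase in pH 4.8 acetate buffer, 37°C, 16 h.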

[2] = test system: Canis familiaris; experiment: Terminal volume of distribution in beagle dog at 1 mg/kg, iv; type: ADME, organism-based, Canis lupus familiaris; set-up: dose 1 mg/kg, route intravenous; settings: in vivo
In short: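 Male beagles (n=3, 10.1-12.7 kg), fasted ~15 h pre- and 4 h post-dose, given a 1 mg/kg IV bolus via saphenous vein catheter in N,N-dimethylacetamide:propylene glycol:water (1:7:2). Plasma drawn 0-96 h and assayed by LC/MS/MS. Noncompartmental analysis; Vz = CLp (dose/AUC(INF)) divided by elimination rate constant.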

[3] = Drug metabolism in human cryopreserved hepatocytes assessed as 7-hydroxycoumarin formation at 25 uM after 3 hrs by HPLC analysis; type: ADME, cell-based, Hepatocyte
[4] = Drug metabolism in cynomolgus monkey cryopreserved hepatocytes assessed as decrease of compound level at 25 uM after 3 hrs by HPLC analysis; type: ADME, cell-based, Macaca fascicularis, Hepatocyte; settings: read-out: Drug metabolism
In short: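 Mouse, rat, dog, monkey and human hepatocytes (trypan blue viability checked) at 1.0×10^6 cells/ml in Krebs-Henseleit buffer were incubated with 25 µM compound, in duplicate. Conditions were 37°C, 95/5 O2/CO2, orbital shaking, 3 h. 7-Ethoxycoumarin and 7-hydroxycoumarin (100 µM) served as positive controls, with a cell-free negative control. Reactions were quenched with ice-cold acetonitrile, then sonicated and centrifuged; supernatants were analysed by LC/MS/MS.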

[5] = Cmax in beagle dog at 5 mg/kg, po; type: ADME, organism-based, Canis lupus familiaris; set-up: dose 5 mg/kg, route oral; settings: in vivo
In short: (§1)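 Male beagle dogs (n=3, 10.1-12.7 kg) in a one-way IV/PO crossover with one-week washout, fasted ~15 h pre-dose and 4 h post-dose. Dosing was 1 mg/kg IV bolus into the saphenous vein in DMA:propylene glycol:water (1:7:2), or 5 mg/kg gavage in 0.5% methylcellulose. Blood was sampled 0-96 h. Plasma was assayed by LC/MS/MS (LLOQ 1.00 ng/ml) with noncompartmental analysis; Cmax was observed directly.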

[6] = Drug metabolism in rat hepatocytes assessed as at 25 uM after 3 hrs by HPLC analysis
[7] = Drug metabolism in rat hepatocytes assessed as 7-hydroxycoumarin formation at 25 uM after 3 hrs by HPLC analysis; type: ADME, cell-based, Hepatocyte
[8] = Drug metabolism in beagle dog hepatocytes assessed as 7-hydroxycoumarin formation at 25 uM after 3 hrs by HPLC analysis; type: ADME, cell-based, Canis lupus familiaris, Hepatocyte
[9] = Terminal half life in beagle dog at 5 mg/kg, po; type: ADME, organism-based, Canis lupus familiaris; set-up: dose 5 mg/kg, route oral; settings: in vivo, read-out: beta t1/2 (converted)
In short: (§2)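 Male beagles (n=3, 10.1-12.7 kg) in one-way crossover, one-week washout after IV leg; fasted ~15 h before and 4 h after dosing. Single gavage 5 mg/kg in 0.5% aqueous methylcellulose. Plasma sampled 0-96 h, parent measured by validated LC/MS/MS (1.00-1000 ng/ml). Noncompartmental analysis; Tmax taken from observed data.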

[10] = AUC (infinity) in beagle dog at 1 mg/kg, iv; type: ADME, organism-based, Canis lupus familiaris; set-up: time infinity, dose 1 mg/kg, route intravenous; settings: plasma; in short: as §1
[11] = Tmax in beagle dog at 5 mg/kg, po; type: ADME, organism-based, Canis lupus familiaris; set-up: dose 5 mg/kg, route oral; settings: in vivo; in short: as §2
[12] = Terminal half life in beagle dog at 1 mg/kg, iv; type: ADME, organism-based, Canis lupus familiaris; set-up: dose 1 mg/kg, route intravenous; settings: in vivo, read-out: beta t1/2 (converted)
In short: (§3)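 Male beagle dogs (n=3), one-way IV/PO crossover with a one-week washout, fasted about 15 h before and 4 h after dosing. IV dose of 1 mg/kg as a saphenous bolus in N,N-dimethylacetamide:propylene glycol:water (1:7:2); PO dose of 5 mg/kg by gavage in 0.5% methylcellulose. Plasma sampled 0–96 h and assayed by LC/MS/MS (LLOQ 1.00 ng/ml). Noncompartmental analysis; CL = dose/AUC(INF) after IV; F from dose-normalized AUC ratio.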

[13] = Drug metabolism in cynomolgus monkey cryopreserved hepatocytes assessed as 7-hydroxycoumarin formation at 25 uM after 3 hrs by HPLC analysis; type: ADME, cell-based, Macaca fascicularis, Hepatocyte
[14] = test system: Serum; experiment: Metabolic stability in human serum after 3 hrs by equilibrium dialysis; type: ADME, cell-free
In short: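 Stability assessed in the serum samples from the equilibrium-dialysis setup: compound at final 12.8, 25.6 and 38.5 µM, dialysed against 134 mM phosphate buffer, pH 7.4, at 37°C with rotation at 20 rpm. Samples monitored for degradants over the 3-h incubation.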

[15] = Drug metabolism in rat hepatocytes assessed as decrease of compound level at 25 uM after 3 hrs by HPLC analysis; type: ADME, cell-based, Hepatocyte; settings: read-out: Drug metabolism
[16] = Tmax in chimpanzee at 1 mg/kg, po; type: ADME, organism-based, Pan troglodytes; set-up: dose 1 mg/kg, route oral; settings: in vivo
In short: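 Two male chimpanzees (58 and 72 kg), fasted overnight, dosed orally at 1 mg/kg as a suspension in 0.5% aqueous methylcellulose/Tang orange juice with 1% Tween 80 (1:1). Plasma sampled 0-96 h, parent measured by validated LC/MS/MS. Tmax taken from observed data by noncompartmental analysis; reported as median (min, max).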

[17] = Drug metabolism in human cryopreserved hepatocytes assessed as decrease of compound level at 25 uM after 3 hrs by HPLC analysis; type: ADME, cell-based, Hepatocyte; settings: read-out: Drug metabolism
[18] = Plasma clearance in beagle dog at 1 mg/kg, iv; type: ADME, organism-based, Canis lupus familiaris; set-up: dose 1 mg/kg, route intravenous; in short: as §3
[19] = Protein binding in human serum after 3 hrs by equilibrium dialysis; type: ADME, cell-free; settings: read-out: PB (converted)
In short: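 Equilibrium dialysis of serum spiked to final 12.8, 25.6 and 38.5 µM against 134 mM phosphate buffer, pH 7.4, through a 10,000 Da cutoff membrane. Cells rotated at 20 rpm, 37°C, 3 h. Percent unbound taken as buffer concentration divided by serum concentration.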

Row | Drug metabolism [1] | Vz [2] | Drug metabolism [3] | metabolised at 3 h, 25 µM [4] | Cmax [5] | Drug metabolism [6] | Drug metabolism [7] | Drug metabolism [8] | half-life [9] | AUC(0-inf) [10] | Tmax [11] | half-life [12] | Drug metabolism [13] | Stability [14] | metabolised at 3 h, 25 µM [15] | Tmax [16] | metabolised at 3 h, 25 µM [17] | clearance [18] | fraction unbound at 3 h [19] | Compound
1 | metabolite_detected |  |  |  |  |  |  |  |  |  |  |  |  |  |  |  |  |  |  | CC[C@@H](C)Nc1nc(C)nc2c(-c3ccc(O)nc3C)c(C)nn12
2 |  | 28.2 L/kg | metabolite_detected | 83% | 1800 nM | metabolite_detected | metabolite_detected | metabolite_detected | 46.7 h | 4.3 µM·h | 0.75 h | 43.9 h | metabolite_detected | Stable | 68% | 2 h | 40% | 11.6 mL/min/kg | 0.039 | CC[C@@H](C)Nc1nc(C)nc2c(-c3ccc(OC)nc3C)c(C)nn12 [PEXACERFONT]
